The target in data set [1] is T1, NDM-1 (Klebsiella pneumoniae, UniProt C7C422). Put plainly: NDM-1 IC50, fluorescent fluorocillin assay. It is filed as biochemical.
The target of another data set is T2, MMP-2 (Homo sapiens, UniProt P08253).
T2 sequence (P08253 110-660): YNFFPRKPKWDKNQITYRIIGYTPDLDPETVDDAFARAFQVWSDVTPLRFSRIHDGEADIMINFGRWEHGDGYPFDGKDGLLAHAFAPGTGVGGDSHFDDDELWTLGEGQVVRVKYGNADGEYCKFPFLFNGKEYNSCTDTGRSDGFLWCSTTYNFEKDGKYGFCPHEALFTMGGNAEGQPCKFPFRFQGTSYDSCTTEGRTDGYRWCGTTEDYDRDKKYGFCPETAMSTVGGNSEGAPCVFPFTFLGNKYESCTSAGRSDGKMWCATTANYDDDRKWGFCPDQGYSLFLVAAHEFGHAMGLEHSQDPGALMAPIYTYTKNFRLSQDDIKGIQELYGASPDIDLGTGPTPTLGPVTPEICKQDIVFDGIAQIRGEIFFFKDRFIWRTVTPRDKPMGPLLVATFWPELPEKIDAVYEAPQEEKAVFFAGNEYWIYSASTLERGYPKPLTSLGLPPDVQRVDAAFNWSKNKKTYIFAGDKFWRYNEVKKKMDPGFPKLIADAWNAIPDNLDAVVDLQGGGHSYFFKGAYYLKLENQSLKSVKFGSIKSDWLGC
The data set can be described thus: MMP-2 inhibition, OmniMMP fluorogenic substrate. Conditions: at 10 μM. The class given is biochemical. Put shortly: (§1)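 Human recombinant MMP-2 (1.16 U/well) or MMP-12 (0.007 U/well) was preincubated with test compound (1 mM–5 μM range) for 30 min at 37 °C in 50 mM HEPES, 10 mM CaCl2, 0.05% Brij-35, pH 7.5. The reaction was started with 4 μM OmniMMP substrate (Mca-Pro-Leu-Gly-Leu-Dpa-Ala-Arg-NH2), and the fluorescence increase was monitored over 20 min (ex 320/em 400 nm). No-inhibitor wells were set to 100% and 200 μM NSA to 0%; run in triplicate.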

For the next data set, the target named is MMP-12 (Homo sapiens, UniProt P39900). The data set can be described thus: MMP-12 inhibition, OmniMMP fluorogenic substrate. It is filed as biochemical. As to conditions: at 10 μM. Put shortly:
as §1

The target in the next data set is HDAC-1 (Homo sapiens, UniProt Q13547). The data set can be described thus: HDAC-1 inhibition, fluorescence assay. The class given is biochemical. As to conditions: at 10 μM. Put shortly:
(§2)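 After 5 min preincubation, 20 μM HDAC substrate 3 was added for 30 min at 37 °C, then developer for 15 min at room temperature. Fluorescence ex 360/em 460 nm was read. No-inhibitor wells were set to 100% and 200 μM SAHA to 0%; run in triplicate.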

For a further data set, the target named is T3, HDAC-6 (Homo sapiens, UniProt Q9UBN7).
T3 sequence (Q9UBN7 1-1215): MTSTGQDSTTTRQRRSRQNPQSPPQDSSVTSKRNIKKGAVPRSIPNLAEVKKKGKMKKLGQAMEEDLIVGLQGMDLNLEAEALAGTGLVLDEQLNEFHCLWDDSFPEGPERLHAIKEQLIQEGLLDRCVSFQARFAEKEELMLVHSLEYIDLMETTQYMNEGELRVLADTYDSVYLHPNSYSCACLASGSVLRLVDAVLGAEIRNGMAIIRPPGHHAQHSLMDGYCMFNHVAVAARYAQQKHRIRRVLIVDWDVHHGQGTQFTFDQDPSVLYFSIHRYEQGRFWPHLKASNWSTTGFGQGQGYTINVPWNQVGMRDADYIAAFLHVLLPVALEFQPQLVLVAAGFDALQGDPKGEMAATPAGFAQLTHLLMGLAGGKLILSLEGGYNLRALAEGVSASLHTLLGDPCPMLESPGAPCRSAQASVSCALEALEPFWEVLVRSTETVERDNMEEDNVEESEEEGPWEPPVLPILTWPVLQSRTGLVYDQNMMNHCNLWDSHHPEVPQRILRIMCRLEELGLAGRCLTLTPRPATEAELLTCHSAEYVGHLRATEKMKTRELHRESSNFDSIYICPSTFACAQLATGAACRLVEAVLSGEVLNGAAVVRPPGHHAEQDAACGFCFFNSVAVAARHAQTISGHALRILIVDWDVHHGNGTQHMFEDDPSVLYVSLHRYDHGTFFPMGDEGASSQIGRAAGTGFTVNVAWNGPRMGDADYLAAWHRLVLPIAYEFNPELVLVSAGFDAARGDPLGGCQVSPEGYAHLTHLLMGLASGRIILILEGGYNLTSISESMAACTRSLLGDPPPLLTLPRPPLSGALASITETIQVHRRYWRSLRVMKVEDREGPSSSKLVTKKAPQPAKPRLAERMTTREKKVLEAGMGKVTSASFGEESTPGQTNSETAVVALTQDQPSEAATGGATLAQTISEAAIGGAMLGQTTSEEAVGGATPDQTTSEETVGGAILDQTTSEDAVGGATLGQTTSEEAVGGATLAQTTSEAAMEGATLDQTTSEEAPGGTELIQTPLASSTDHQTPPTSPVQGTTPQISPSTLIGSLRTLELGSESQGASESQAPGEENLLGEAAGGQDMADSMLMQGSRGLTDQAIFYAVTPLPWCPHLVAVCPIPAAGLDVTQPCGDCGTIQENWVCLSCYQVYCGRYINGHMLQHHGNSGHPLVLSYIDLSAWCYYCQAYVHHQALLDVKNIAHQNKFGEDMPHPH
The data set can be described thus: HDAC-6 inhibition, fluorescence assay. It is filed as biochemical. As to conditions: at 10 μM. In outline:
as §2

The target of data set [2] is Human carbonic anhydrase II (Homo sapiens, UniProt P00918). Put plainly: hCAII inhibition, p-nitrophenyl acetate assay. It is filed as biochemical. Put shortly: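 Esterase activity was started with 500 μM p-nitrophenyl acetate and followed at 405 nm for 15 min. No-inhibitor wells were set to 100% and 50 μM benzene sulfonamide to 0%; run in triplicate.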
For data set [3], the system named is Zn(II)-dependent metalloenzymes (HDACs, MMPs, CAs). The data set can be described thus: Panel of Zn. The class given is biochemical. Conditions: 50 – 100 μM; data not shown.
The target in data set [4] is T1, NDM-1. Put plainly: NDM-1 IC50 variation with exogenous Zn. It is filed as biochemical. Conditions: Figure S3.
The target of data set [5] is T1, NDM-1. As to conditions: for Zn(II) content of NDM-1 after incubation and dialysis: NDM-1 8 μM, 50 mM HEPES pH 7.5.
In data set [6] the target is T1, NDM-1. The class given is binding. As to conditions: 2 μM NDM-1, up to 32 μM compound.
The test system of data set [7] is E. coli and K. pneumoniae clinical isolates expressing blaNDM-1. The data set can be described thus: organism not typed. It is filed as cell-based.
Another data set has as its system HEK293 cells. The data set can be described thus: Cytotoxicity assay. The class given is cell-based, human. Conditions: concentrations relevant to the MIC studies; 4 and 24 h.
The nature of data set [8]: Control titration of L-tryptophan fluorescence. Conditions: 2 μM L-tryptophan.
The test system of data set [9] is clinical E. coli isolates expressing blaNDM-1. Put plainly: microbe, parasite or virus in culture. As to conditions: Escherichia coli. It is filed as cell-based.
Data set [10] relates to clinical K. pneumoniae isolates expressing blaNDM-1. Put plainly: microbe, parasite or virus in culture. It is filed as cell-based. Conditions: Klebsiella pneumoniae.

Five compounds from paper PMC5599375 (Journal of medicinal chemistry, 2017) can be followed below.

≈ marks a conversion by molar mass, not a printed value. Entries after “also recorded” stand apart in the source; their conditions may differ. Read-outs that look alike come from different tables or passages of the source. A value given as a limit tells only on which side of the number the result lay.

T1 sequence (C7C422 29-270 limits assumed): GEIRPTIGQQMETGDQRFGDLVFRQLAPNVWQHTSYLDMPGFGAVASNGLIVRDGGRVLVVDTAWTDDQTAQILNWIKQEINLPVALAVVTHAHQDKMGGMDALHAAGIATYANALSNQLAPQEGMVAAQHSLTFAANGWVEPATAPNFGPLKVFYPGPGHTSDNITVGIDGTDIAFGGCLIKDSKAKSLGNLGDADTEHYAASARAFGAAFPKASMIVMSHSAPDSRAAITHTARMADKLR
HDAC-1, sequence (Q13547 whole entry): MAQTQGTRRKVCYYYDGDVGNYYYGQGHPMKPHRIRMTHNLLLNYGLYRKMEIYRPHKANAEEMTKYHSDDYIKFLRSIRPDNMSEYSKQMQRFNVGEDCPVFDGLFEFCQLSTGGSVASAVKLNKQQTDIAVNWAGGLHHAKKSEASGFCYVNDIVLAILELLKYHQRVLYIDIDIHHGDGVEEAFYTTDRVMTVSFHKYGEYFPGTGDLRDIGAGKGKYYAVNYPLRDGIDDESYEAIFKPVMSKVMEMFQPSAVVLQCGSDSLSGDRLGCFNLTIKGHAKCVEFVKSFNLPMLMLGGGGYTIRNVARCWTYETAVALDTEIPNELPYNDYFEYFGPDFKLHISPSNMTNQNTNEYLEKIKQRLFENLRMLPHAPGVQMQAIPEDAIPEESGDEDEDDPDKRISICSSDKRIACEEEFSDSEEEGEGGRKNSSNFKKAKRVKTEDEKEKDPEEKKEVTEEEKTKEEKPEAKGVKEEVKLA
MMP-12, sequence (P39900 106-470): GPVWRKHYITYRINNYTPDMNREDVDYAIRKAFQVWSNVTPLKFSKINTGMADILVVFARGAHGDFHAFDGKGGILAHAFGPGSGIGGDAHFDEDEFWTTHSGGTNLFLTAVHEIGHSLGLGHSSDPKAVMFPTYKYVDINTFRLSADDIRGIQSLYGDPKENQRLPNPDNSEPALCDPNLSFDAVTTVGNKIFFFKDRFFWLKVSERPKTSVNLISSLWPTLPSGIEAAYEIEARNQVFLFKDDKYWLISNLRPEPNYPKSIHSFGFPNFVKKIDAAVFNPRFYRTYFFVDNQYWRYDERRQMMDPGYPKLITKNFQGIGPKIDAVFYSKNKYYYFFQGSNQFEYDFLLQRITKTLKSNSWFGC

`Nc1cccc(-c2cc(C(=O)O)nc(C(=O)O)c2)c1` [Compound 36, 4-(3-Aminophenyl)pyridine-2,6-dicarboxylic acid] returned a ligand efficiency at NDM-1 [1] of 0.5 kcal/mol/non-H atom. Also, the “fold improvement in inhibition compared to DPA” value at NDM-1 [1] (fluorescent assay) turned out to be 4 fold. Moreover, at MMP-2, the “Percent inhibition of MMP-2” value is listed as “some inhibition”. For the same compound, the “Percent inhibition of MMP-12” value at MMP-12 is on record as “some inhibition”. For the same compound, on HDAC-1, the “Percent inhibition of HDAC-1” value was “did not show inhibition; also recorded: No inhibition”. Besides, on HDAC-6, the “Percent inhibition of HDAC-6” value is given as “did not show inhibition; also recorded: No inhibition”. Further, the “selectivity for NDM-1 over human CAII” value in [2] is recorded as “at least 500 fold”. For the same compound, the “Percent inhibition of hCAII” value in data set [2] (at 10 μM) was “did not show inhibition; also recorded: No inhibition”. Besides, the “inhibition of Zn(II) metalloenzymes at higher concentrations” value in [3] was less than 50%. Also, on NDM-1 [4], the “effect of exogenous Zn(II) in the assay buffer on NDM-1 inhibition” value is “little impact on the IC50 value”. Moreover, the “Zn(II) content of NDM-1 after incubation and dialysis” value (shortened to “Zn(II) content”) on NDM-1 [5] was “no significant removal of Zn(II)”. In addition, the “Zn(II) removed from NDM-1” value on NDM-1 [5] (~24 μM compound) is recorded as 10–20%. Moreover, on NDM-1 [6], the “quenching of intrinsic tryptophan fluorescence of NDM-1” value is 50–60%. Besides, the “effect on bacterial growth of compound alone” value in data set [7] (36 alone (100 mg/L), all E. coli and K. pneumoniae strains) is listed as “no effect on growth”. In addition, the “toxicity to HEK293 cells (growth, morphology, viability)” value in the data set with HEK293 cells is recorded as “not adversely effected; also recorded: did not exhibit cytotoxicity; also recorded: no toxicity was observed”.
For the compound `O=C(O)c1cccc(C(=O)O)n1` [DPA, 2,6-dipicolinic acid], the “effect of exogenous Zn(II) in the assay buffer on NDM-1 inhibition” value at NDM-1 [4] is “diminishes the inhibition activity”. Besides, on NDM-1 [5], the “Zn(II) content” value is “significant loss in Zn(II) content”.
Consider `O=C(O)CN(CCN(CC(=O)O)CC(=O)O)CC(=O)O` [EDTA, ethylenediaminetetraacetic acid], for which, in data set [8], the “reduction of fluorescence emission of L-tryptophan” value is listed as “no change”.
As for `C[C@@H](O)[C@H]1C(=O)N2C(C(=O)O)=C(SCCN=CN)C[C@H]12` [Imipenem, imipenem], the MIC amounted to 16 µg/mL (≈ 53.4 µM) in [9] (read-out: MIC, imipenem, E. coli isolate Ah8.71); 16 µg/mL (≈ 53.4 µM) in [9] (read-out: MIC, imipenem, E. coli isolate Ah8.73); 16 µg/mL (≈ 53.4 µM) in data set [9] (read-out: MIC, imipenem, E. coli isolate Ah8.75); 16 µg/mL (≈ 53.4 µM) in data set [9] (read-out: MIC, imipenem, E. coli isolate Ch8.68); 4 µg/mL (≈ 13.4 µM) in data set [9] (read-out: MIC, imipenem, E. coli isolate Ch8.69); 16 µg/mL (≈ 53.4 µM) in data set [9] (read-out: MIC, imipenem, E. coli isolate Ch8.70). Besides, the MIC in data set [9] (read-out: MIC, imipenem, E. coli isolate Ch8.72) is 16 µg/mL (≈ 53.4 µM); in [10] (read-out: MIC, imipenem, K. pneumoniae isolate Cm1.62), 16 µg/mL (≈ 53.4 µM); in data set [10] (read-out: MIC, imipenem, K. pneumoniae isolate Cm1.63), 8 µg/mL (≈ 26.7 µM); in [10] (read-out: MIC, imipenem, K. pneumoniae isolate Pd1.48), 8 µg/mL (≈ 26.7 µM); in data set [10] (read-out: MIC, imipenem, K. pneumoniae isolate Pd1.49) it was 4 µg/mL (≈ 13.4 µM); in data set [10] (read-out: MIC, imipenem, K. pneumoniae isolate Pd1.50) it was 8 µg/mL (≈ 26.7 µM). Moreover, the MIC was 8 µg/mL (≈ 26.7 µM) in data set [10] (read-out: MIC, imipenem, K. pneumoniae isolate Pd1.53); 8 µg/mL (≈ 26.7 µM) in data set [10] (read-out: MIC, imipenem, K. pneumoniae isolate Pd1.54); 8 µg/mL (≈ 26.7 µM) in data set [10] (read-out: MIC, imipenem, K. pneumoniae isolate Pd1.55); 4 to 16 µg/mL (≈ 13.4 to 53.4 µM) in [7] (read-out: MICs of imipenem alone).
As for `C[C@H](CS)C(=O)N1CCC[C@H]1C(=O)O` [L-Captopril], the “Zn(II) content” value on NDM-1 [5] was “did not change”. Besides, the “reduction of fluorescence emission of L-tryptophan” value in data set [8] is given as “no change”.
